PAFAH1B3 FP inh: PAFAH1B3 (human) inhibition | actives 0.28% (n = 340,000) | recombinant PAFAH1B3, FP-rhodamine probe, fluorescence polarization | inhibition, % at 3.39 µM | AID 492972;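 active = inhibition above the screen-wide average of all tested compounds plus 3 SD, cut at about 25% in these data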;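 note: 0% = enzyme with DMSO only and 100% = wells lacking PAFAH1B3 protein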
Target sequence (Q15102 whole entry, looked up): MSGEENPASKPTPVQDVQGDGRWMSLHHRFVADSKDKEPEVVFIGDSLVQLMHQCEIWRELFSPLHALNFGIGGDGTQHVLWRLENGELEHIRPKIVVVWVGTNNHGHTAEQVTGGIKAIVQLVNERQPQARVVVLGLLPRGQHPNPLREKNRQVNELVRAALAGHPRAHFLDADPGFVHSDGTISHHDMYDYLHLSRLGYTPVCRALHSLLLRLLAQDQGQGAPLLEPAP
PAFAH2 inh: PAFAH2 (human) inhibition | Q99487 | recombinant PAFAH2, FP-rhodamine activity probe, fluorescence polarization | inhibition, % at 3.39 µM | actives 0.99% (n = 340,000) | AID 492956;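 active = inhibition above the mean over all tested compounds plus 3 SD, cut at about 30% in these data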;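 note: inhibitors block probe labeling of enzyme so polarization drops; 0% = enzyme with DMSO and 100% = wells lacking PAFAH2 protein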
PAFAH1B2 inh: inhibitors of human PAFAH1B2 | P68402 | recombinant PAFAH1B2, FP-rhodamine activity probe, fluorescence polarization | inhibition, % at 3.39 µM | actives 1.2% (n = 340,000) | AID 492953;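 active = inhibition above the mean of all tested compounds plus 3 SD, cut at about 24% in these data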;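 note: 0% = enzyme with DMSO and 100% = wells lacking PAFAH1B2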
Target sequence (P68402 whole entry, looked up): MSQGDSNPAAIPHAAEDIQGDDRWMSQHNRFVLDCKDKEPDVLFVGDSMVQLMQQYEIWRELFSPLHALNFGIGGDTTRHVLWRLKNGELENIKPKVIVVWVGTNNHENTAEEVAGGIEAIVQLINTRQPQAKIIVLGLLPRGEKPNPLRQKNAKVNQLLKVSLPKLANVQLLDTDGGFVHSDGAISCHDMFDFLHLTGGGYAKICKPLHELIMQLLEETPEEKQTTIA
RBBP9 inhibitor: human RBBP9 hydrolase inhibition; AID 1515; actives 0.2% (n = 220,000); inhibition, % at 7.94 µM; O75884; recombinant RBBP9, FP-Rh probe fluorescence polarization;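 active = inhibition above the campaign mean of all tested compounds plus 3 SD, cut at about 14% in these data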;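 note: plate controls were DMSO wells with RBBP9 for no effect and wells lacking RBBP9 protein for full effect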
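Material: RBBP9 protein. Amount: RBBP9 at 2.5 µM in dispensed solution, before mixing. Schedule: 30 min then 45 min, 25 °C. Medium: Tris buffer pH 8.0, NaCl, Pluronic. Measured by: fluorescence polarization. Measure: percent inhibition from mP, scaled between DMSO and no-protein wells. Replication: one well per compound.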
pPAFAH FP inh: inhibitors of human plasma PAF acetylhydrolase (pPAFAH). actives 1.5% (n = 330,000). Q13093. recombinant pPAFAH, FP-rhodamine probe fluorescence polarization. inhibition, % at 3.39 µM;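 active = inhibition above the mean inhibition across the screen plus 3 SD, cut at about 25% in these data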;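 note: inhibitors block binding of the rhodamine activity-based probe so polarization drops; 0% = enzyme with DMSO and 100% = wells lacking pPAFAH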
pPAFAH confirm: pPAFAH (human) inhibition, confirmed. inhibition, % at 3.39 µM. recombinant pPAFAH, FP-Rh probe fluorescence polarization. shares compounds with pPAFAH FP inh. AID 463230. actives 72% (n = 2,300);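 active = mean inhibition of the triplicate above the hit cutoff set for the earlier primary screen, cut at about 25% in these data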;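 note: 0% = enzyme with DMSO and 100% = wells lacking pPAFAH enzyme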
The depositor's hits bear a star; · = not tested or not shown. Shown are actives, neighbours in structure and some others; about 2.7% of the full set was active somewhere.

SMILES	PAFAH1B3 FP inh	PAFAH2 inh	PAFAH1B2 inh	RBBP9 inhibitor	pPAFAH FP inh	pPAFAH confirm
O=C(CSc1n[nH]c(-c2ccccc2)n1)NC(=O)NCc1ccco1	4.1	6.0	-2.0	-6.4	12.3	·
Nc1c(C(=O)NC2CC2)sc2nc3c(c(-c4ccco4)c12)CC/C3=C/c1ccco1	56.3*	46.1*	28.1*	0.8	88.5*	47.7*
COc1ccc(S(=O)(=O)c2c(N)n(Cc3ccco3)c3nc4ccccc4nc23)cc1	6.6	18.6	-1.9	-4.5	36.1*	9.5
CCc1noc(C)c1C(=O)Nc1nnc(C(CC)CC)s1	0.7	-1.4	3.0	·	-0.1	·
Cc1cccc(Cc2cnc(N3C(=N)SC(C)C3=O)s2)c1 (stereo not given)	6.3	2.3	8.0	-1.6	42.6*	33.1*
Oc1cccc(C=NCc2ccccc2)c1O	22.4	8.7	5.7	-8.3	57.4*	5.1
C[C@H](CO)N1C[C@H](C)[C@@H](CN(C)C(=O)Nc2ccc(C(F)(F)F)cc2)Oc2ccc(NS(=O)(=O)c3cccs3)cc2C1=O	4.7	9.6	2.4	·	13.4	·
COC1CCCN(C(=O)c2cccc(OC3CCN(S(=O)(=O)N(C)C)CC3)c2)C1 (stereo not given)	0.0	0.5	-1.5	·	2.5	·
CCOc1ccc(NC(=O)CN(C)C(=O)c2ccc(-c3ccc(C(C)=O)cc3)o2)cc1OCC	6.2	3.7	0.2	·	5.6	·
Cn1c(SSc2ccc(-c3cccnc3)n2C)ccc1-c1cccnc1	3.5	5.7	4.5	·	·	·
Oc1c(Br)cc(C=Nc2ccc3nc(-c4ccccc4)[nH]c3c2)c(O)c1Br	·	·	·	10.1	43.8*	34.8*
O=C(Nc1nc2c(s1)CN(Cc1ccccc1)CC2)c1c(F)cccc1F	-0.7	-7.4	-3.8	-5.4	62.0*	2.3
O=C1c2ccc(-c3ccc(F)cc3OCc3ccccc3)cc2S(=O)(=O)c2cccc(C(=O)N3CCN(c4ncc(Br)cn4)CC3)c21	-7.8	-5.6	-4.0	·	42.8*	32.4*
Cc1ccc(-c2csc3ncnc(NCCC(=O)O)c23)cc1C	1.2	1.2	7.3	·	1.9	·
CCN(C(=O)CSc1nnc(-c2cccs2)n1CC)C1CCS(=O)(=O)C1 (stereo not given)	6.5	1.4	-0.9	-1.8	1.3	·
O=C(CSc1nnc(SCc2ccc(Cl)cc2)s1)N/N=C/c1c[nH]c2ccccc12	4.3	23.8	5.1	0.5	40.7*	34.5*
CCOC(=O)CNC(c1ccccc1)c1cc(Br)ccc1NC(=O)OCC (stereo not given)	6.1	-2.4	2.7	-9.0	-1.9	·
COc1ccc(CCNCC(=O)Nc2ccccc2C(F)(F)F)cc1	·	·	·	-0.9	-5.3	·
COc1cccc(CN2CCNC(=O)C2CC(=O)NC2CCCC2)c1OC (stereo not given)	4.0	-3.6	-1.8	·	-3.7	·
CCN(c1cccc(C)c1)S(=O)(=O)c1ccc2c(c1)NC(=O)CS2	3.5	20.2	8.3	·	9.6	·
O=C(O)c1ccc(-c2ccc(/C=N/Nc3ccc([N+](=O)[O-])cc3)o2)cc1	10.4	10.4	5.9	1.7	46.7*	38.5*
O=C(/C(=N/N=C/c1ccc(O)c(O)c1O)c1ccccc1)c1ccccc1	-14.3	4.2	-11.0	-4.1	79.7*	84.6*
N#Cc1c(N2CCCC(O)C2)nc(N)c2c(N)nc3c(c12)CC(=O)N3C12CC3CC(CC(C3)C1)C2 (stereo not given)	51.1*	46.2*	45.5*	1.4	44.5*	21.6
Nc1ccc2c(c1)-c1ccccc1S(=O)(=O)N2	20.5	23.3	5.2	8.2	65.2*	7.8
CCOc1ccc(-c2ccc(/C=C3/C(=N)N4C(C)=CSC4=NC3=O)o2)c([N+](=O)[O-])c1	4.5	18.5	4.5	-0.7	45.0*	37.1*
SMILES	PAFAH1B3 FP inh	PAFAH2 inh	PAFAH1B2 inh	RBBP9 inhibitor	pPAFAH FP inh	pPAFAH confirm
NC(N)=Nc1nc(-c2ccccc2)c2cc(F)ccc2n1	7.5	-2.2	2.1	-10.3	-1.5	·
Cc1ccc(NC(=O)COC(=O)CCC(=O)c2cccs2)c(C)c1	12.6	-6.4	1.5	-8.7	8.0	·
CN1CCN(NC(=O)Nc2ccc(F)cc2)CC1	9.6	1.4	-7.8	·	·	·
COc1cccc(=O)c2c(C)n(CC(=O)c3ccccc3)c(C)c12	7.2	8.2	2.3	-5.3	38.0*	16.4
O=C1c2ccc(-c3ccc(F)cc3OCc3ccccc3)cc2S(=O)(=O)c2cccc(C(=O)N3CCN(c4ncc(Cl)cc4Cl)CC3)c21	4.4	1.6	-6.0	·	37.4*	25.4*
NC(N)=N/N=C/c1ccccc1	3.9	1.7	6.9	2.2	4.1	·
